Measurements published in ChEMBL document CHEMBL4052683, “The discovery of benzoxazine sulfonamide inhibitors of NaV1.7: Tools that bridge efficacy and target engagement” (Bioorg Med Chem Lett, 2017).
pIC50: −log10 of the molar value.

Experiments:
Plasma [1] = assay: Plasma concentration in Sprague-Dawley rat model of formalin-induced nociception behavior at 30 mg/kg, po; type: ADME, organism-based; details: in vivo
In short: (§1)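 Sprague Dawley rats got 10, 30 or 100 mg/kg PO in 30% (w/v) hydroxypropyl β-cyclodextrin, pH 10.0 with KOH. Total phase II formalin-induced flinches were counted. Morphine sulfate 2 mg/kg SC served as control. Unbound plasma levels were measured and compared with the rat NaV1.7 IC50.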

Plasma [2] = assay: Unbound plasma concentration in C57BL/6 mouse model of formalin-induced nociception behavior at 60 mg/kg, po; type: ADME, organism-based; details: in vivo
In short: (§2)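 The formalin arm received 2% formalin subcutaneously into the dorsal hind paw, and total phase II licking and lifting was scored. The pruritus arm was dosed 120 min before histamine (8.15mM, intradermal, nape of neck), and scratch bouts were counted over 0-30 min. Unbound plasma concentration was determined at each dose.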

[3] = Cmax in mouse at 30 mg/kg, po by LC-MS/MS method; type: ADME, organism-based; parameters: dose 30 mg/kg, route oral; details: in vivo
Plasma [4] = assay: Unbound plasma concentration in Sprague-Dawley rat model of formalin-induced nociception behavior at 30 mg/kg, po; type: ADME, organism-based; details: in vivo
In short: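 Total phase II formalin-induced flinches were scored. Unbound plasma concentration was determined at each dose and related to the rat NaV1.7 IC50.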

[5] = Half life in rat at 0.5 mg/kg, iv by LC-MS/MS method; type: ADME, organism-based; details: in vivo
In short: (§3)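 Male rats got 0.5 mg/kg IV as a DMSO solution. Unbound clearance was taken as rat clearance divided by the unbound fraction from equilibrium dialysis.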

Rattus norvegicus [6] = assay: Analgesic activity in Sprague-Dawley rat model of formalin-induced nociception behavior assessed as reduction in formalin-evoked paw flinching at 100 mg/kg, po; type: functional; in short: as §1
Mus musculus [7] = assay: Anti-pruritic activity in C57BL/6 mouse model of histamine-induced pruritus assessed as reduction in histamine-induced scratching at 30 mg/kg, po dosed 120 mins before test; type: functional
In short: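 Male C57BL/6 mice got 30, 60 or 100 mg/kg PO in 30% hydroxypropyl β-cyclodextrin, pH 10.0, 120 min before the test. Histamine (8.15mM) was given intradermally to the nape of the neck just before testing, and scratch bouts were counted over 0–30 min. Diphenhydramine 30 mg/kg PO in water, 90 min before, served as control. Unbound plasma concentrations were measured.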

[8] = Protein binding in mouse plasma at 5 uM by ultracentrifugation and LC-MS/MS method; type: ADME, cell-free; details: read-out: PPB (converted)
Mus musculus [9] = assay: Analgesic activity in C57BL/6 mouse model of formalin-induced nociception behavior assessed as reduction in formalin-evoked paw lifting/licking at 60 mg/kg, po; type: functional
In short: (§4)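 Male C57BL/6 mice got 30, 60 or 100 mg/kg PO in 30% (w/v) hydroxypropyl β-cyclodextrin in water, pH 10.0 with KOH. Formalin (2%) was injected subcutaneously into the dorsal hind paw, and total phase II paw licking and lifting were scored. Morphine sulfate 3 mg/kg SC served as control. Unbound plasma concentration was divided by the mouse NaV1.7 IC50.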

[10] = Ratio of unbound plasma concentration in C57BL/6 mouse model of histamine-induced pruritus at 100 mg/kg, po to IC50 for mouse Nav1.7 by whole cell voltage clamp method; in short: as §2
Plasma [11] = assay: Unbound plasma concentration in C57BL/6 mouse model of histamine-induced pruritus at 30 mg/kg, po; type: ADME, organism-based; details: in vivo; in short: as §2
[12] = Half life in mouse at 30 mg/kg, po by LC-MS/MS method; type: ADME, organism-based; details: in vivo
[13] = Tmax in mouse at 30 mg/kg, po by LC-MS/MS method; type: ADME, organism-based; details: in vivo
[14] = Clearance in pooled rat liver microsomes at 1 uM in presence of NADPH by LC-MS/MS method; type: ADME, microsome; details: read-out: CLH
Rattus norvegicus [15] = assay: Analgesic activity in Sprague-Dawley rat model of formalin-induced nociception behavior assessed as reduction in formalin-evoked paw flinching at 30 mg/kg, po; type: functional; in short: as §1
[16] = Volume of distribution in rat at 0.5 mg/kg, iv by LC-MS/MS method; type: ADME, organism-based; details: in vivo
Plasma [17] = assay: Plasma concentration in Sprague-Dawley rat model of formalin-induced nociception behavior at 10 mg/kg, po; type: ADME, organism-based; details: in vivo; in short: as §1
[18] = Half life in rat at 10 mg/kg, po by LC-MS/MS method; type: ADME, organism-based; details: in vivo
[19] = Cmax in rat at 10 mg/kg, po by LC-MS/MS method; type: ADME, organism-based; parameters: dose 10 mg/kg, route oral; details: in vivo
Mus musculus [20] = assay: Analgesic activity in C57BL/6 mouse model of formalin-induced nociception behavior assessed as reduction in formalin-evoked paw lifting/licking at 30 to 100 mg/kg, po; type: functional, organism-based; in short: as §4
Plasma [21] = assay: Plasma concentration in C57BL/6 mouse model of formalin-induced nociception behavior at 30 mg/kg, po; type: ADME, organism-based; details: in vivo; in short: as §4
[22] = AUC (infinity) in rat at 0.5 mg/kg, iv by LC-MS/MS method; type: ADME, organism-based; parameters: dose 0.5 mg/kg, time infinity, route intravenous; details: in vivo; in short: as §3
[23] = Ratio of unbound plasma concentration in C57BL/6 mouse model of formalin-induced nociception behavior at 60 mg/kg, po to IC50 for mouse Nav1.7 by whole cell voltage clamp method; in short: as §2
[24] = Ratio of unbound plasma concentration in C57BL/6 mouse model of histamine-induced pruritus at 30 mg/kg, po to IC50 for mouse Nav1.7 by whole cell voltage clamp method; in short: as §2
[25] = Apparent permeability in MDCK vector control cells at 5 uM; details: dog
[26] = biological target: Sodium channel protein type 9 subunit alpha (Mus musculus, UniProt Q62205); assay: Inhibition of mouse NaV1.7 by whole cell voltage clamp method
In short: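 PatchXpress electrophysiology was run with a protocol giving about 20% channel inactivation. At least four concentrations at half-log spacing were applied one at a time, with washout, current recovery and holding voltage reset between each. Data were pooled from at least 10 cells, with 2–3 points per concentration, and fitted with a 4-parameter Hill curve to give one IC50.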

[27] = AUC (infinity) in mouse at 30 mg/kg, po by LC-MS/MS method; type: ADME, organism-based; parameters: dose 30 mg/kg, time infinity, route oral; details: in vivo
Rattus norvegicus [28] = assay: Analgesic activity in Sprague-Dawley rat model of formalin-induced nociception behavior assessed as reduction in formalin-evoked paw flinching at 10 to 100 mg/kg, po; type: functional, organism-based; in short: as §1
[29] = Ratio of unbound plasma concentration in C57BL/6 mouse model of formalin-induced nociception behavior at 30 mg/kg, po to IC50 for mouse Nav1.7 by whole cell voltage clamp method; in short: as §4
[30] = biological target: Sodium channel protein type 5 subunit alpha (Homo sapiens, UniProt Q14524); assay: Inhibition of human NaV1.5 expressed in […] cells at holding potential of -125 mV with test potentials to -10 mV by whole cell voltage clamp method; type: cell-based
Rattus norvegicus [31] = assay: Unbound clearance in rat at 0.5 mg/kg, iv by LC-MS/MS method; type: ADME, organism-based; details: in vivo
In short: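 Male rats given 0.5 mg/kg intravenously as a solution in DMSO. Unbound clearance was calculated as rat clearance divided by unbound fraction, with unbound fraction determined by equilibrium dialysis.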

Mus musculus [32] = assay: Analgesic activity in C57BL/6 mouse model of formalin-induced nociception behavior assessed as reduction in formalin-evoked paw lifting/licking at 100 mg/kg, po; type: functional; in short: as §4
Plasma [33] = assay: Plasma concentration in C57BL/6 mouse model of formalin-induced nociception behavior at 60 mg/kg, po; type: ADME, organism-based; details: in vivo; in short: as §4

Chain of Sodium channel protein type 5 subunit alpha (Q14524 whole entry): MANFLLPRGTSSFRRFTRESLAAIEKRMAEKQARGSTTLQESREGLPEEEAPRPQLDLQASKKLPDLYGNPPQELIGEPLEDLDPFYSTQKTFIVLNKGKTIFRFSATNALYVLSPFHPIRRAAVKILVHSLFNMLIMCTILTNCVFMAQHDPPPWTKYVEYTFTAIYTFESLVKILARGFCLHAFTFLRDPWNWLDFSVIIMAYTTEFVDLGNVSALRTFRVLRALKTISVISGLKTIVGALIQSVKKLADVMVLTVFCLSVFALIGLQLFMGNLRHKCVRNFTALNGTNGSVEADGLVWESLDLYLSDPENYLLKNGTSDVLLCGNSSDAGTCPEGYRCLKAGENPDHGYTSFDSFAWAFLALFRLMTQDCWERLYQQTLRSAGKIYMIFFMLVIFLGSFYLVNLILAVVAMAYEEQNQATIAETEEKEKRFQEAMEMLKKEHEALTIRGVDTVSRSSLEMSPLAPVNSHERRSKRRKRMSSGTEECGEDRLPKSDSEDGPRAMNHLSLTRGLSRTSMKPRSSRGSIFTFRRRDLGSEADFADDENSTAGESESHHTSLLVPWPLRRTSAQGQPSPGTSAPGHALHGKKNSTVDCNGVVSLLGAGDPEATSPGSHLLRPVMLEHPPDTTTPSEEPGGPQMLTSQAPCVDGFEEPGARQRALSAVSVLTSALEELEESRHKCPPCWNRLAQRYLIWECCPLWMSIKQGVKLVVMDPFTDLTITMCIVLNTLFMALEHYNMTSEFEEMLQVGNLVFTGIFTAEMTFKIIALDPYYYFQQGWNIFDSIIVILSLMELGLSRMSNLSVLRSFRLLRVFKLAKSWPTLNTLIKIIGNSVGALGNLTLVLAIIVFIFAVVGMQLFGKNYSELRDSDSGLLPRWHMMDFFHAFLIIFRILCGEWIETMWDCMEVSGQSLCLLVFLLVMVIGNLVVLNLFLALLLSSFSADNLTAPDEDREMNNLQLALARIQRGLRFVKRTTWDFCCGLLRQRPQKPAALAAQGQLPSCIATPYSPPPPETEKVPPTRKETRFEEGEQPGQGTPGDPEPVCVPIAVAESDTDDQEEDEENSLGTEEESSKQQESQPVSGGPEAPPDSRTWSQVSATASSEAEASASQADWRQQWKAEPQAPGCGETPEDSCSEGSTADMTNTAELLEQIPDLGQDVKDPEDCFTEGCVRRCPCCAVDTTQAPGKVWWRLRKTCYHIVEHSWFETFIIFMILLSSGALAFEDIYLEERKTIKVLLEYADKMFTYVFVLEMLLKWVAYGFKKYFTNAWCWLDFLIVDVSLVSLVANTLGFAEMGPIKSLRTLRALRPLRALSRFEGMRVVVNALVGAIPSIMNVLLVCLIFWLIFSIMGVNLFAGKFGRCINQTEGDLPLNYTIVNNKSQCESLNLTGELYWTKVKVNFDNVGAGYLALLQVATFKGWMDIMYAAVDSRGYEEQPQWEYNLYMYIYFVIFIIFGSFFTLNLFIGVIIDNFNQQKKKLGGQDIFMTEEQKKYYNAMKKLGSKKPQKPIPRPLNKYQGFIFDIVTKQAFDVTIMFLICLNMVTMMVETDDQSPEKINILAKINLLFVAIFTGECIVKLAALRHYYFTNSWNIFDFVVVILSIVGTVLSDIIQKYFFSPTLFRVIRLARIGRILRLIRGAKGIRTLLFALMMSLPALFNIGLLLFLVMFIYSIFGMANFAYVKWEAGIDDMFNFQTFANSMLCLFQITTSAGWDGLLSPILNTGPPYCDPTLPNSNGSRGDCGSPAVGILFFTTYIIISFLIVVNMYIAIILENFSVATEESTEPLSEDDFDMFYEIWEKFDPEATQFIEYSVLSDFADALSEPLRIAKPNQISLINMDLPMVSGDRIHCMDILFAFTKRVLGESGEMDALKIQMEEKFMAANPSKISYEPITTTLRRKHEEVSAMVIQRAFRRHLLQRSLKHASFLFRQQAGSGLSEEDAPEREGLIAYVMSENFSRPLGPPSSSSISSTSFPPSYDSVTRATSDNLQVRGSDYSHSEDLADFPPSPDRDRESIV
Chain of Sodium channel protein type 9 subunit alpha (Q62205 whole entry): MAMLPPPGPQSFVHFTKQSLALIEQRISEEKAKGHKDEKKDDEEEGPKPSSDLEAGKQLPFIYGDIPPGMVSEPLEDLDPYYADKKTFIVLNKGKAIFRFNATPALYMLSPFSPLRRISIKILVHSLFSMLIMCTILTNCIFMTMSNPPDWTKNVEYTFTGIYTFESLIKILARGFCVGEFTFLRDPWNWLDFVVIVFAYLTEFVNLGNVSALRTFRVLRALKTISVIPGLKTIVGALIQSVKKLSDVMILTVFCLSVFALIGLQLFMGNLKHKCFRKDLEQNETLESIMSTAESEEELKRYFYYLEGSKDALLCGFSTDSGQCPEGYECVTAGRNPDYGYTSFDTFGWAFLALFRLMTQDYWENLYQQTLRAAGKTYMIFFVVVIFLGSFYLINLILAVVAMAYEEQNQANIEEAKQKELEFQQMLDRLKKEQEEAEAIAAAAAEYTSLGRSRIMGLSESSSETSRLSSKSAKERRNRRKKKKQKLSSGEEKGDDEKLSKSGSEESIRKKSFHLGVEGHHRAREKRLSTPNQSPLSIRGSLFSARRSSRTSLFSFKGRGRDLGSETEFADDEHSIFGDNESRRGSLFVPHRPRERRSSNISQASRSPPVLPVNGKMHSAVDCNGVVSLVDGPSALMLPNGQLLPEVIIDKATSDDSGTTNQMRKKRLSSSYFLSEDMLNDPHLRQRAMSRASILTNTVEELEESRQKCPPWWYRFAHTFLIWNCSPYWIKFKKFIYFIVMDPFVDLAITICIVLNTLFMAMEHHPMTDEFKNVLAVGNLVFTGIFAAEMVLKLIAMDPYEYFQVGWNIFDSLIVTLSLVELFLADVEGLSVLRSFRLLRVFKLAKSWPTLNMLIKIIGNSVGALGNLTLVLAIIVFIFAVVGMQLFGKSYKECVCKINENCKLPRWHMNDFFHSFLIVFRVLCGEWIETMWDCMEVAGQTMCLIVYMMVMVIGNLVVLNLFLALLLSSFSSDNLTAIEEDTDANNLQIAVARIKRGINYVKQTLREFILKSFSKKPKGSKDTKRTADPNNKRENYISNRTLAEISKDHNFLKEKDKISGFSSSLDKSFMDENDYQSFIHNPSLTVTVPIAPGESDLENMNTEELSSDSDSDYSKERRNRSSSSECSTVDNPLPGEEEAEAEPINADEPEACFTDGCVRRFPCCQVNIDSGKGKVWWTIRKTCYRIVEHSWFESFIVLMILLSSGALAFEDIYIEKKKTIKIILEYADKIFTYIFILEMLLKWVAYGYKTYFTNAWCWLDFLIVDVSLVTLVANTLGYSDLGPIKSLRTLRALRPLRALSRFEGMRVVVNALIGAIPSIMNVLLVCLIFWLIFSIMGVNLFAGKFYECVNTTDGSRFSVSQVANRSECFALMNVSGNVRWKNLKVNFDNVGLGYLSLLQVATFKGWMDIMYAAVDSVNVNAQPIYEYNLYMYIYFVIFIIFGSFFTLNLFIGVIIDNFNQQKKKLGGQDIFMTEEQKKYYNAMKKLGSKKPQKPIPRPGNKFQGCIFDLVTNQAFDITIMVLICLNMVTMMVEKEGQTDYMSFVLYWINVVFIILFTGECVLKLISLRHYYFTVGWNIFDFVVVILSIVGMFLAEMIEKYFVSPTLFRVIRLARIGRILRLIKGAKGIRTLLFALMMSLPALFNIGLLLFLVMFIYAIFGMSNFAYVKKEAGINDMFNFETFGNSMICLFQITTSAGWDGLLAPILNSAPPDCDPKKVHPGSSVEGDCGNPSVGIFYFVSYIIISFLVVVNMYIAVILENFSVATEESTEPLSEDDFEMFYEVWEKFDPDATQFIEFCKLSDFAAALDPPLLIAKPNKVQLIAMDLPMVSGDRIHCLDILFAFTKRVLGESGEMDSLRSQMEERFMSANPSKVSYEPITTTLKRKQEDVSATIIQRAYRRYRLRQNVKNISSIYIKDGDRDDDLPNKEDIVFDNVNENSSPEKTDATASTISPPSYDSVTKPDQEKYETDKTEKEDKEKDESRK

N#Cc1cc(C(F)(F)F)ccc1N1CCOc2cc(S(=O)(=O)Nc3nccs3)c(F)cc21
concentration (Plasma [1]): 4.2 µM | Cp(f) (Plasma [2]): 0.62 µM | Cmax [3]: 58 µM | Cp(f) (Plasma [4]): 0.065 µM | half-life [5]: 216 min | MPE (Rattus norvegicus [6]): 70% | MPE (Mus musculus [7]): 37% | fraction unbound at 5 µM [8]: 0.006 | MPE (Mus musculus [9]): 45% | Ratio [10]: 11 | Cp(f) (Plasma [11]): 0.37 µM | half-life [12]: 426 min | Tmax [13]: 2 h | microsomal CLint at 1 µM [14]: < 14 µL/min/mg | MPE (Rattus norvegicus [15]): 39% | Vd [16]: 2.5 L/kg | concentration (Plasma [17]): 1700 nM | half-life [18]: 588 min | Cmax [19]: 950 to 990 nM | inhibition (Mus musculus [20]): Dose-dependent effect | concentration (Plasma [21]): 51 µM | AUC(0-inf) [22]: 1.8 µM·h | Ratio [23]: 10 | Ratio [24]: 6 | Papp at 5 µM [25]: 19 ×10⁻⁶ cm/s | pIC50 [26]: 7.22 | AUC(0-inf) [27]: 790 µM·h | inhibition (Rattus norvegicus [28]): Dose-dependent effect | Ratio [29]: 5 | pIC50 [30]: 6.48 to 6.49 | CL free (Rattus norvegicus [31]): 39 L/h/kg | MPE (Mus musculus [32]): 77% | concentration (Plasma [33]): 100 µM
